# From ChEMBL document CHEMBL4689842, “EUbOPEN Chemogenomics Library wave 1” (2021)
# System: U2OS
# Assay: Multiplex assay against U2OS
# Format: toxicity, cell-based
# Details: human
# Summary of the method: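 Imaging took place on a CQ1 microscope at 37°C and 5% CO2 once compound had been added to live cells stained at seeding with Hoechst33342, BioTracker Green Microtubule Cytoskeleton Dye, MitoTracker Red and Annexin V Alexa Fluor 680. CellPathfinder machine-learning gating classed cells as Hoechst high-intensity objects or normal cells, classed normal cells as having healthy, pyknosed or fragmented nuclei, and classed pyknosed cells as mitotic or apoptotic. Tubulin, mitochondrial-mass and membrane-permeability phenotypes are per cents of the healthy-nucleus cells.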
# [1] = 12 h, 1 µM, compound concentration 1 uM, replicate 1
# [2] = 12 h, 1 µM, compound concentration 1 uM, replicate 2
# [3] = 12 h, 10 µM, compound concentration 10 uM, replicate 1
# [4] = 12 h, 10 µM, compound concentration 10 uM, replicate 2
# [5] = 24 h, 1 µM, compound concentration 1 uM, replicate 1
# [6] = 24 h, 1 µM, compound concentration 1 uM, replicate 2
# [7] = 24 h, 10 µM, compound concentration 10 uM, replicate 1
# [8] = 24 h, 10 µM, compound concentration 10 uM, replicate 2
# [9] = 48 h, 1 µM, compound concentration 1 uM, replicate 1
# [10] = 48 h, 1 µM, compound concentration 1 uM, replicate 2
# [11] = 48 h, 10 µM, compound concentration 10 uM, replicate 1
# [12] = 48 h, 10 µM, compound concentration 10 uM, replicate 2
smiles,measurement,setting,value
C[C@]12CC[C@@H]3c4ccc(O)cc4CC[C@H]3[C@@H]1CC[C@@H]2O [ESTRADIOL],Population Apoptotic (%),[1],11%
same,Population Fragmented Nuclei (%),[1],8%
same,Population Healthy Nuclei (%),[1],82%
same,Population Hoechst High Intensity Objects (%),[1],7%
same,Population Membrane Permeable-Phenotype (%),[1],10%
same,Population Mitochondria Different-Phenotype (%),[1],9%
same,Population Mitotic Cells (%),[1],88%
same,Population Normal (%),[1],92%
same,Population Pyknosed Nuclei (%),[1],8%
same,Population Tubulin-Different-Phenotype (%),[1],12%
same,Total Cell Count,[1],138
same,Population Apoptotic (%),[2],50%
same,Population Healthy Nuclei (%),[2],86%
same,Population Hoechst High Intensity Objects (%),[2],5%
same,Population Membrane Permeable-Phenotype (%),[2],4%
same,Population Mitochondria Different-Phenotype (%),[2],8%
same,Population Mitotic Cells (%),[2],50%
same,Population Normal (%),[2],94%
same,Population Pyknosed Nuclei (%),[2],5%
same,Population Tubulin-Different-Phenotype (%),[2],14%
same,Total Cell Count,[2],80
same,Population Apoptotic (%),[3],30%
same,Population Fragmented Nuclei (%),[3],5%
same,Population Healthy Nuclei (%),[3],82%
same,Population Hoechst High Intensity Objects (%),[3],4%
same,Population Membrane Permeable-Phenotype (%),[3],6%
same,Population Mitochondria Different-Phenotype (%),[3],7%
same,Population Mitotic Cells (%),[3],70%
same,Population Normal (%),[3],95%
same,Population Pyknosed Nuclei (%),[3],11%
same,Population Tubulin-Different-Phenotype (%),[3],14%
same,Total Cell Count,[3],113
same,Population Apoptotic (%),[4],25%
same,Population Fragmented Nuclei (%),[4],9%
same,Population Healthy Nuclei (%),[4],77%
same,Population Hoechst High Intensity Objects (%),[4],8%
same,Population Membrane Permeable-Phenotype (%),[4],4%
same,Population Mitochondria Different-Phenotype (%),[4],12%
same,Population Mitotic Cells (%),[4],75%
same,Population Normal (%),[4],91%
same,Population Pyknosed Nuclei (%),[4],12%
same,Population Tubulin-Different-Phenotype (%),[4],25%
same,Total Cell Count,[4],76
same,Population Apoptotic (%),[5],0%
same,Population Fragmented Nuclei (%),[5],7%
same,Population Healthy Nuclei (%),[5],87%
same,Population Hoechst High Intensity Objects (%),[5],5%
same,Population Membrane Permeable-Phenotype (%),[5],6%
same,Population Mitochondria Different-Phenotype (%),[5],6%
same,Population Mitotic Cells (%),[5],100%
same,Population Normal (%),[5],94%
same,Population Pyknosed Nuclei (%),[5],5%
same,Population Tubulin-Different-Phenotype (%),[5],15%
same,Total Cell Count,[5],140
same,Population Apoptotic (%),[6],50%
same,Population Fragmented Nuclei (%),[6],4%
same,Population Healthy Nuclei (%),[6],89%
same,Population Hoechst High Intensity Objects (%),[6],3%
same,Population Membrane Permeable-Phenotype (%),[6],4%
same,Population Mitochondria Different-Phenotype (%),[6],9%
same,Population Mitotic Cells (%),[6],50%
same,Population Normal (%),[6],96%
same,Population Pyknosed Nuclei (%),[6],6%
same,Population Tubulin-Different-Phenotype (%),[6],14%
same,Total Cell Count,[6],82
same,Population Apoptotic (%),[7],21%
same,Population Fragmented Nuclei (%),[7],7%
same,Population Healthy Nuclei (%),[7],79%
same,Population Membrane Permeable-Phenotype (%),[7],2%
same,Population Mitotic Cells (%),[7],78%
same,Population Pyknosed Nuclei (%),[7],12%
same,Population Tubulin-Different-Phenotype (%),[7],12%
same,Total Cell Count,[7],140
same,Population Apoptotic (%),[8],30%
same,Population Fragmented Nuclei (%),[8],18%
same,Population Healthy Nuclei (%),[8],68%
same,Population Hoechst High Intensity Objects (%),[8],3%
same,Population Membrane Permeable-Phenotype (%),[8],5%
same,Population Mitochondria Different-Phenotype (%),[8],11%
same,Population Mitotic Cells (%),[8],70%
same,Population Normal (%),[8],96%
same,Population Pyknosed Nuclei (%),[8],13%
same,Population Tubulin-Different-Phenotype (%),[8],43%
same,Population Apoptotic (%),[9],31%
same,Population Hoechst High Intensity Objects (%),[9],1%
same,Population Membrane Permeable-Phenotype (%),[9],2%
same,Population Mitotic Cells (%),[9],68%
same,Population Normal (%),[9],98%
same,Population Tubulin-Different-Phenotype (%),[9],15%
same,Total Cell Count,[9],138
same,Population Apoptotic (%),[10],18%
same,Population Fragmented Nuclei (%),[10],5%
same,Population Healthy Nuclei (%),[10],86%
same,Population Hoechst High Intensity Objects (%),[10],2%
same,Population Membrane Permeable-Phenotype (%),[10],12%
same,Population Mitochondria Different-Phenotype (%),[10],14%
same,Population Mitotic Cells (%),[10],81%
same,Population Normal (%),[10],97%
same,Population Pyknosed Nuclei (%),[10],7%
same,Population Tubulin-Different-Phenotype (%),[10],17%
same,Total Cell Count,[10],90
same,Population Apoptotic (%),[11],34%
same,Population Fragmented Nuclei (%),[11],8%
same,Population Healthy Nuclei (%),[11],81%
same,Population Membrane Permeable-Phenotype (%),[11],2%
same,Population Mitochondria Different-Phenotype (%),[11],19%
same,Population Mitotic Cells (%),[11],65%
same,Population Tubulin-Different-Phenotype (%),[11],12%
same,Population Apoptotic (%),[12],72%
same,Population Fragmented Nuclei (%),[12],13%
same,Population Healthy Nuclei (%),[12],76%
same,Population Hoechst High Intensity Objects (%),[12],2%
same,Population Membrane Permeable-Phenotype (%),[12],17%
same,Population Mitochondria Different-Phenotype (%),[12],13%
same,Population Mitotic Cells (%),[12],27%
same,Population Normal (%),[12],97%
same,Population Pyknosed Nuclei (%),[12],10%
same,Population Tubulin-Different-Phenotype (%),[12],57%
same,Total Cell Count,[12],157
CC(C)c1noc(N2CCC(COc3ccc(-c4ccc(S(C)(=O)=O)cc4)nc3)CC2)n1 [GSK-1292263],Population Apoptotic (%),[1],58%
same,Population Fragmented Nuclei (%),[1],25%
same,Population Healthy Nuclei (%),[1],64%
same,Population Hoechst High Intensity Objects (%),[1],17%
same,Population Membrane Permeable-Phenotype (%),[1],5%
same,Population Mitochondria Different-Phenotype (%),[1],10%
same,Population Mitotic Cells (%),[1],41%
same,Population Normal (%),[1],82%
same,Population Pyknosed Nuclei (%),[1],10%
same,Population Tubulin-Different-Phenotype (%),[1],10%
same,Total Cell Count,[1],304
same,Population Apoptotic (%),[2],50%
same,Population Fragmented Nuclei (%),[2],12%
same,Population Healthy Nuclei (%),[2],85%
same,Population Hoechst High Intensity Objects (%),[2],2%
same,Population Membrane Permeable-Phenotype (%),[2],3%
same,Population Mitochondria Different-Phenotype (%),[2],4%
same,Population Mitotic Cells (%),[2],50%
same,Population Normal (%),[2],97%
same,Population Pyknosed Nuclei (%),[2],2%
same,Population Tubulin-Different-Phenotype (%),[2],9%
same,Total Cell Count,[2],89
same,Population Apoptotic (%),[3],54%
same,Population Fragmented Nuclei (%),[3],16%
same,Population Healthy Nuclei (%),[3],67%
same,Population Hoechst High Intensity Objects (%),[3],7%
same,Population Membrane Permeable-Phenotype (%),[3],12%
same,Population Mitochondria Different-Phenotype (%),[3],18%
same,Population Mitotic Cells (%),[3],45%
same,Population Normal (%),[3],92%
same,Population Pyknosed Nuclei (%),[3],15%
same,Population Tubulin-Different-Phenotype (%),[3],33%
same,Total Cell Count,[3],141
same,Population Apoptotic (%),[4],42%
same,Population Fragmented Nuclei (%),[4],5%
same,Population Healthy Nuclei (%),[4],83%
same,Population Hoechst High Intensity Objects (%),[4],5%
same,Population Membrane Permeable-Phenotype (%),[4],3%
same,Population Mitochondria Different-Phenotype (%),[4],10%
same,Population Mitotic Cells (%),[4],57%
same,Population Normal (%),[4],94%
same,Population Pyknosed Nuclei (%),[4],10%
same,Population Tubulin-Different-Phenotype (%),[4],15%
same,Total Cell Count,[4],76
same,Population Apoptotic (%),[5],50%
same,Population Fragmented Nuclei (%),[5],17%
same,Population Healthy Nuclei (%),[5],73%
same,Population Hoechst High Intensity Objects (%),[5],15%
same,Population Membrane Permeable-Phenotype (%),[5],5%
same,Population Mitochondria Different-Phenotype (%),[5],11%
same,Population Mitotic Cells (%),[5],50%
same,Population Normal (%),[5],84%
same,Population Pyknosed Nuclei (%),[5],8%
same,Population Tubulin-Different-Phenotype (%),[5],5%
same,Total Cell Count,[5],334
same,Population Apoptotic (%),[6],0%
same,Population Fragmented Nuclei (%),[6],14%
same,Population Healthy Nuclei (%),[6],83%
same,Population Hoechst High Intensity Objects (%),[6],2%
same,Population Membrane Permeable-Phenotype (%),[6],2%
same,Population Mitochondria Different-Phenotype (%),[6],10%
same,Population Mitotic Cells (%),[6],100%
same,Population Normal (%),[6],97%
same,Population Pyknosed Nuclei (%),[6],2%
same,Population Tubulin-Different-Phenotype (%),[6],13%
same,Total Cell Count,[6],103
same,Population Apoptotic (%),[7],40%
same,Population Fragmented Nuclei (%),[7],20%
same,Population Healthy Nuclei (%),[7],67%
same,Population Hoechst High Intensity Objects (%),[7],7%
same,Population Membrane Permeable-Phenotype (%),[7],9%
same,Population Mitochondria Different-Phenotype (%),[7],14%
same,Population Mitotic Cells (%),[7],60%
same,Population Normal (%),[7],92%
same,Population Pyknosed Nuclei (%),[7],12%
same,Population Tubulin-Different-Phenotype (%),[7],14%
same,Total Cell Count,[7],168
same,Population Apoptotic (%),[8],36%
same,Population Fragmented Nuclei (%),[8],7%
same,Population Healthy Nuclei (%),[8],79%
same,Population Hoechst High Intensity Objects (%),[8],4%
same,Population Membrane Permeable-Phenotype (%),[8],7%
same,Population Mitochondria Different-Phenotype (%),[8],12%
same,Population Mitotic Cells (%),[8],63%
same,Population Normal (%),[8],95%
same,Population Pyknosed Nuclei (%),[8],13%
same,Population Tubulin-Different-Phenotype (%),[8],7%
same,Total Cell Count,[8],91
same,Population Apoptotic (%),[9],42%
same,Population Healthy Nuclei (%),[9],79%
same,Population Hoechst High Intensity Objects (%),[9],9%
same,Population Membrane Permeable-Phenotype (%),[9],2%
same,Population Mitochondria Different-Phenotype (%),[9],12%
same,Population Mitotic Cells (%),[9],57%
same,Population Normal (%),[9],90%
same,Population Pyknosed Nuclei (%),[9],9%
same,Population Tubulin-Different-Phenotype (%),[9],8%
same,Total Cell Count,[9],406
same,Population Apoptotic (%),[10],25%
same,Population Fragmented Nuclei (%),[10],11%
same,Population Healthy Nuclei (%),[10],85%
same,Population Hoechst High Intensity Objects (%),[10],0%
same,Population Membrane Permeable-Phenotype (%),[10],4%
same,Population Mitochondria Different-Phenotype (%),[10],13%
same,Population Mitotic Cells (%),[10],75%
same,Population Normal (%),[10],100%
same,Population Pyknosed Nuclei (%),[10],3%
same,Population Tubulin-Different-Phenotype (%),[10],12%
same,Total Cell Count,[10],136
same,Population Apoptotic (%),[11],60%
same,Population Fragmented Nuclei (%),[11],14%
same,Population Healthy Nuclei (%),[11],76%
same,Population Hoechst High Intensity Objects (%),[11],8%
same,Population Mitotic Cells (%),[11],40%
same,Population Normal (%),[11],91%
same,Population Pyknosed Nuclei (%),[11],9%
same,Population Tubulin-Different-Phenotype (%),[11],9%
same,Total Cell Count,[11],231
same,Population Apoptotic (%),[12],23%
same,Population Fragmented Nuclei (%),[12],5%
same,Population Healthy Nuclei (%),[12],80%
same,Population Hoechst High Intensity Objects (%),[12],2%
same,Population Membrane Permeable-Phenotype (%),[12],6%
same,Population Mitochondria Different-Phenotype (%),[12],13%
same,Population Mitotic Cells (%),[12],76%
same,Population Normal (%),[12],97%
same,Population Pyknosed Nuclei (%),[12],14%
same,Population Tubulin-Different-Phenotype (%),[12],7%
same,Total Cell Count,[12],130
